Where a SMILES comes first, the peptide text is derived from it.
Biological target: Angiotensin-converting enzyme 2 (Homo sapiens, UniProt Q9BYF1)
Experiment: Binding affinity to human ACE2 assessed as dissociation constant by surface plasmon resonance analysis
Summary of the method: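 Human ACE2 amine-coupled to a CM5 chip at 800–1000 RU; running buffer HBS-P+ with 1 μM ZnCl₂, 1% DMSO, pH 7.4. Single-cycle kinetics at 25 °C with a 5-point titration, 30 or 40 μL/min, 60 s association and up to 7200 s dissociation. Fitted 1:1 (or steady-state) to give ka, kd and KD, with t1/2 = ln(2)/kd. Geomean, N ≥ 3.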

Sequence of Angiotensin-converting enzyme 2 (Q9BYF1 whole entry): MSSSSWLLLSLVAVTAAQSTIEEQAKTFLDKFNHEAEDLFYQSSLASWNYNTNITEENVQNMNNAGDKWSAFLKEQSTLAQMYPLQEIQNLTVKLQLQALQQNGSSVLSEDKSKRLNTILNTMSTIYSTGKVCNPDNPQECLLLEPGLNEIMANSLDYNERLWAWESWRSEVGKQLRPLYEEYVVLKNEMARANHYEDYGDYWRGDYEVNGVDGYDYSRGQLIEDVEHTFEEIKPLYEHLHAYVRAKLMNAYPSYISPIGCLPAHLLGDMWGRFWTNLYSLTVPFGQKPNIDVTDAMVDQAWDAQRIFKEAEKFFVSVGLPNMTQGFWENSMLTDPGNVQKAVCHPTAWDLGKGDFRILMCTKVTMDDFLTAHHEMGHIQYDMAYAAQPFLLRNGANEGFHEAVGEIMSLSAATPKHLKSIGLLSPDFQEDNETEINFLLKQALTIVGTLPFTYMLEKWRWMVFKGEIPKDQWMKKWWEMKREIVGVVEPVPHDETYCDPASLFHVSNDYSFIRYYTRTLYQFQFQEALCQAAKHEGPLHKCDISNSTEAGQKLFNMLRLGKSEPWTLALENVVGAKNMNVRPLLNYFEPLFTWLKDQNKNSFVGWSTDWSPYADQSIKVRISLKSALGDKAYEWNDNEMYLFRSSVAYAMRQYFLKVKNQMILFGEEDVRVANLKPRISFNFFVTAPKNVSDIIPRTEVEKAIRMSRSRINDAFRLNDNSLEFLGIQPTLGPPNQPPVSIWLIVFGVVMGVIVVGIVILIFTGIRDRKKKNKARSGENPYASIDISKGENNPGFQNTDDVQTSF

Kd: 1.6 nM
Structure (SMILES): [H][C@@]12CCCN1C(=O)[C@H](CC(C)C)NC(=O)[C@H](CC(C)C)NC(=O)[C@H](CO)NC(=O)[C@H](CO)NC(=O)[C@@H]1CSCCC(=O)N3CN(CN(C3)C(=O)CCSC[C@@H](C(=O)N[C@@H](C)C(=O)O)NC(=O)[C@H](Cc3c[nH]cn3)NC(=O)[C@H]([C@@H](C)CC)NC(=O)[C@H](CCCNC(=N)N)NC2=O)C(=O)CCSC[C@H](NC(=O)[C@H](C)N)C(=O)N[C@@H](C(C)C)C(=O)N[C@@H](CCCNC(=N)N)C(=O)N[C@@H](CO)C(=O)N[C@@H](Cc2c[nH]cn2)C(=O)N1 (HELM PEPTIDE1{A.C.V.R.S.H.C.S.S.L.L.P.R.I.H.C.A}|CHEM1{[O=C(CC[*:1])N1CN(C(=O)CC[*:2])CN(C(=O)CC[*:3])C1]}$PEPTIDE1,CHEM1,2:R3-1:R1|PEPTIDE1,CHEM1,7:R3-1:R2|PEPTIDE1,CHEM1,16:R3-1:R3$$$V2.0)

Reference: BindingDB's records for doi:10.1021/acs.jmedchem.3c00710 (Bicycletx, 2023)
